This is a sample that favours compounds with a hit; in the whole collection about 4.7% have one here.
MrgX1 antag – antagonists of human MrgX1 receptor. AID 588676. hit rate 1.3% among 310,000. Q96LB2. B-score at 10 µM. MRGX1-HEK293 calcium flux, Fluo-4, BAM8-22 antagonism; stronger effect = lower value;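 active = calcium-response B-score plate-corrected more than 3 library SD below zero, starting fluorescence within 5 deviations, no agonist response on first addition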;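 also: peak minus trough fluorescence over baseline after final BAM8-22 challenge near maximal dose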
MrgX1 PAM – allosterically activates human MrgX1 receptor signaling | Q96LB2 | MrgX1-HEK293, Fluo-4 calcium flux, FDSS; stronger effect = higher value | B-score at 10 µM | hit rate 0.63% among 310,000;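 active = plate-corrected calcium response at least 3 library SD above typical, normal starting fluorescence, not activating the receptor alone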;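 also: compound read alongside a low EC10 to EC30 dose of BAM8-22 agonist; peak minus trough fluorescence over baseline measured at the second addition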
Cl transport mod – modulators of human KCC2 chloride dependent transport | Q9H2X9 | KCC2 cells, thallium flux FluoZin-2 fluorescence | B-score of Tl+ flux slope (higher = more flux/activation; lower = inhibition) at 10 µM | hit rate 2.2% among 190,000 | AID 1456;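 active = thallium flux slope and its plate-corrected score both differing from the plate sample mean at a set confidence after two filtering rounds, in either direction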;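 also: slope of fluorescence scaled to starting intensity during 10 to 20 s after thallium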
Target sequence (Q9H2X9 whole entry, looked up): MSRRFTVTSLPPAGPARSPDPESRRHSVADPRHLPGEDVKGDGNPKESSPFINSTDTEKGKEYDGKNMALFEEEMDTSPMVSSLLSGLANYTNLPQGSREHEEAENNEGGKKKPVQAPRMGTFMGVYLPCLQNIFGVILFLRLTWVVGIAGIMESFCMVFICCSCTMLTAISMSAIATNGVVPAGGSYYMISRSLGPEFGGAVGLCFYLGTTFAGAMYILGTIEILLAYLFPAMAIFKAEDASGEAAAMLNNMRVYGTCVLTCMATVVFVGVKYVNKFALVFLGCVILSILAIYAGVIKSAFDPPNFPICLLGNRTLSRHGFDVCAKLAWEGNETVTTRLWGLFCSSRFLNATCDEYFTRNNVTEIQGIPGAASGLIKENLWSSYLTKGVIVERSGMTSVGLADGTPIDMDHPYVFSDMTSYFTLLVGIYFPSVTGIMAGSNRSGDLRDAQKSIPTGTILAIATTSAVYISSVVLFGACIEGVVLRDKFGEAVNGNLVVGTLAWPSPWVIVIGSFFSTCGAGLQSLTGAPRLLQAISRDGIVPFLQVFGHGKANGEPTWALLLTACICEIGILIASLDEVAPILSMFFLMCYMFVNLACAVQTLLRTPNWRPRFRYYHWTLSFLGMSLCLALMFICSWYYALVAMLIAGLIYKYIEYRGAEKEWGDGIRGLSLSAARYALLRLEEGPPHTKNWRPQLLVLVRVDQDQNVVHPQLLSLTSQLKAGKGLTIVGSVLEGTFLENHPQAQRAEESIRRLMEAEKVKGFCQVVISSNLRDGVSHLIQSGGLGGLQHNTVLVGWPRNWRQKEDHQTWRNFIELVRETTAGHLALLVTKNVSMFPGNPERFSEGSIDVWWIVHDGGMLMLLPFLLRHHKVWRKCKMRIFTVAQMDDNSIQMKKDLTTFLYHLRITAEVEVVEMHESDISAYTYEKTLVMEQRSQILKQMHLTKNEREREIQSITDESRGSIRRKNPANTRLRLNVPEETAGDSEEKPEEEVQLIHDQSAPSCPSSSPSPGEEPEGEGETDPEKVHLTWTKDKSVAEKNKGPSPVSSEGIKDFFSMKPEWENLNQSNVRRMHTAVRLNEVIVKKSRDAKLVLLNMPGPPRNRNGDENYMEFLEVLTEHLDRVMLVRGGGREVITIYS
RGS4 pot – RGS4 potentiation or activation; HEK293 M3R/inducible RGS4, carbachol calcium flux Fluo4; stronger effect = lower value; B-score at 10 µM; hit rate 0.92% among 310,000; AID 463111;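 active = B-score of the integrated calcium signal more than 4 SD below the library mean, with starting fluorescence not abnormally high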;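 also: negative B-score means reduced calcium response which marks RGS4 activation or potentiation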
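test system = HEK293 cells with stable M3R and inducible RGS4 | schedule = recording 10 s baseline at 1 Hz, 100 s post-agonist | technique = Fluo4-AM (2 µM) calcium-flux fluorescence, kinetic read | measure = Agonist-evoked peak-minus-minimum fluorescence over baseline, integrated ratio, B score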
MrgX1 agonist – human MrgX1 receptor agonism, primary screen. MrgX1-HEK293 cells, Fluo-4 calcium fluorescence, agonist mode; stronger effect = higher value. B-score at 10 µM. hit rate 0.44% among 310,000. Q96LB2. AID 588627;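 active = calcium response B-score plate-corrected fluorescence ratio at least 3 library SD, with starting fluorescence B-score inside 5 SD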
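Assay system: stable human MrgX1 HEK293 cell line. Quantity: 15,000 cells per well. Schedule: cells plated overnight, dye loaded 0.5 h 37 °C, 0.5 h room temperature. Detection: Fluo-4 NW calcium-flux fluorescence, kinetic read. Read-out basis: peak-minus-minimum fluorescence over baseline, converted to B scores. Control set: positive and negative control wells on each plate.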
RGS4 inh – inhibitors of human RGS4. P49798. HEK293 M3R/RGS4 inducible, Fluo-4 calcium flux; stronger effect = higher value; triggered by carbachol at its EC20. B-score at 10 µM. hit rate 0.45% among 310,000;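 active = B-score, a plate-corrected calcium signal, over three deviations above library mean, with baseline fluorescence within five deviations of library mean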;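 also: RGS4 expression induced by doxycycline in cells with stable M3 receptor; B-score is computed from the integrated fluorescence ratio over baseline after carbachol; higher B-score means a larger calcium signal and so more RGS4 inhibition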
RGS4 act valid – confirmation of RGS4 activators; shares compounds with RGS4 pot; HEK293 M3R/RGS4 inducible, carbachol calcium flux Fluo4; inhibition, % at 10 µM; hit rate 89% among 1,100; AID 602282;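 active = inhibition above 3 SD of the buffer control wells, cut at about 41% in these data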;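 also: signal is the integrated peak-minus-minimum Fluo4 fluorescence over baseline ratio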
RGS4 act ctr – counter-screen for RGS4 activators: effect in non-induced cells; shares compounds with RGS4 pot; hit rate 82% among 1,100; AID 602283; inhibition, % at 10 µM; HEK293 M3R non-induced RGS4, Fluo4 calcium flux; after carbachol challenge at its EC90;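 active = inhibition exceeding 3 SD of buffer-only control wells, cut at about 26% in these data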;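 also: percent drop in integrated peak-minus-baseline over baseline Fluo4 ratio after carbachol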
* = called active by the depositor.

Cc1ccc(-c2cc(C(F)F)n3ncc(C(=O)N4CCN(c5ccccn5)CC4)c3n2)cc1 was read as MrgX1 antag inactive, MrgX1 PAM inactive, Cl transport mod -2.2, RGS4 pot inactive, MrgX1 agonist inactive and RGS4 inh inactive.
For CCC(CC)C(=O)Nc1cccc(C(=O)N2CCOCC2)c1 the results were MrgX1 antag inactive, MrgX1 PAM inactive, Cl transport mod 1.1, RGS4 pot -10*, MrgX1 agonist inactive, RGS4 inh inactive, RGS4 act valid 0 and RGS4 act ctr 0.
Screening CN(C)CC(=O)N1c2ccccc2Sc2ccc(Cl)cc21 returned MrgX1 antag inactive, MrgX1 PAM inactive, Cl transport mod -0.93, RGS4 pot -8*, MrgX1 agonist inactive, RGS4 inh inactive, RGS4 act valid 91* and RGS4 act ctr 69*.
For Cc1cc(N2C(=O)C3CC=CCC3C2=O)cc(C)c1Br (configuration not stated) the results were MrgX1 antag inactive, MrgX1 PAM inactive, Cl transport mod -0.48, RGS4 pot inactive, MrgX1 agonist inactive and RGS4 inh inactive.
Screening N=c1c2c(-c3ccccc3)c(-c3ccccc3)oc2ncn1CCN1CCOCC1 returned MrgX1 antag inactive, MrgX1 PAM inactive, Cl transport mod -0.3, RGS4 pot -9*, MrgX1 agonist inactive, RGS4 inh inactive, RGS4 act valid 58* and RGS4 act ctr 84*.
COc1ccc(S(=O)(=O)N2CCC(N3CCN(Cc4ccccc4)CC3)CC2)cc1 was read as MrgX1 antag inactive, MrgX1 PAM inactive, Cl transport mod -1.9, RGS4 pot -8*, MrgX1 agonist inactive, RGS4 inh inactive, RGS4 act valid 86* and RGS4 act ctr 50*.
`O=C(c1cccc(Cl)c1)N1CCN(c2ccccn2)CC1` gave MrgX1 antag inactive, MrgX1 PAM inactive, RGS4 pot inactive, MrgX1 agonist inactive and RGS4 inh inactive.
Screening CC(C)Nc1nc(NC(C)C)nc(N(C#N)CCOc2ccc(Cl)cc2Cl)n1 returned MrgX1 antag inactive, MrgX1 PAM inactive, RGS4 pot -7.8*, MrgX1 agonist inactive, RGS4 inh inactive, RGS4 act valid 63* and RGS4 act ctr 84*.
`CC(C)(C)c1cc(-c2csc(Nc3ccccc3)[n+]2Cc2ccc(C(=O)O)cc2)cc(C(C)(C)C)c1O` gave MrgX1 antag -9.5*, MrgX1 PAM inactive, Cl transport mod -1.8, RGS4 pot -11*, MrgX1 agonist inactive, RGS4 inh inactive, RGS4 act valid 94* and RGS4 act ctr 97*.
For CCCC(O)(CCN1CCOCC1)c1ccc(Br)cc1 (configuration not stated) the results were MrgX1 antag inactive, MrgX1 PAM inactive, Cl transport mod 1.1, RGS4 pot -9*, MrgX1 agonist inactive, RGS4 inh inactive, RGS4 act valid 91* and RGS4 act ctr 78*.
`Cc1ccc(/C=N/NC(=O)c2ccc(-c3ccccc3)cc2)o1` gave MrgX1 antag inactive, MrgX1 PAM inactive, RGS4 pot inactive, MrgX1 agonist inactive and RGS4 inh inactive.
For CC1CCCN(S(=O)(=O)c2cc3c4c(c2)CCN4C(=O)CC3)C1 (configuration not stated) the results were MrgX1 antag inactive, MrgX1 PAM inactive, RGS4 pot inactive, MrgX1 agonist inactive and RGS4 inh inactive.
Screening CCOC(=O)c1cc2c(ccn2C)n1Cc1cc(C)ccc1C returned MrgX1 antag inactive, MrgX1 PAM inactive, Cl transport mod 0.54, RGS4 pot -8*, MrgX1 agonist inactive, RGS4 inh inactive, RGS4 act valid 85* and RGS4 act ctr 30*.
Screening c1ccc(COc2ccc(OCCCN3CCCC3)cc2)cc1 returned MrgX1 antag inactive, MrgX1 PAM inactive, Cl transport mod 1.4, RGS4 pot -11*, MrgX1 agonist inactive, RGS4 inh inactive, RGS4 act valid 94* and RGS4 act ctr 57*.
CCOC(=O)c1ccc(NC(=S)N2CCCC(C)C2)cc1 (configuration not stated) was read as MrgX1 antag inactive, MrgX1 PAM inactive, Cl transport mod 0.79, RGS4 pot -8.9*, MrgX1 agonist inactive, RGS4 inh inactive, RGS4 act valid 79* and RGS4 act ctr 26*.
`COCCn1c(SCCCc2ccccc2)nc2c1c(=O)[nH]c(=O)n2C` gave MrgX1 antag inactive, MrgX1 PAM inactive, Cl transport mod -2.7, RGS4 pot inactive, MrgX1 agonist inactive and RGS4 inh inactive.
`O=C(Nc1ccc2c(c1)CCCN2C(=O)c1ccccc1)c1ccccc1` gave MrgX1 antag inactive, MrgX1 PAM inactive, RGS4 pot -9*, MrgX1 agonist inactive, RGS4 inh inactive, RGS4 act valid 62* and RGS4 act ctr 0.
For C=CCn1c(SCC(=O)c2cccs2)nc2sc(C)c(C)c2c1=O the results were MrgX1 antag inactive, MrgX1 PAM inactive, Cl transport mod -1.7, RGS4 pot -9.4*, MrgX1 agonist inactive, RGS4 inh inactive, RGS4 act valid 92* and RGS4 act ctr 38*.
Screening O=C(Nc1ccccc1C(=O)O)c1cc(S(=O)(=O)N2CCCCCC2)ccc1Cl returned MrgX1 antag inactive, MrgX1 PAM inactive, RGS4 pot -8.4*, MrgX1 agonist inactive, RGS4 inh inactive, RGS4 act valid 0 and RGS4 act ctr 0.
Screening Cc1ccc(S(N)(=O)=O)cc1NC(=O)c1ccc2c3c(cccc13)CC2 returned MrgX1 antag inactive, MrgX1 PAM inactive, RGS4 pot inactive, MrgX1 agonist inactive and RGS4 inh inactive.
O=C(O)c1ccc2nc3c(nc2c1)-c1ccccc1C3=O was read as MrgX1 antag inactive, MrgX1 PAM inactive, Cl transport mod -1.6, RGS4 pot -11*, MrgX1 agonist inactive, RGS4 inh inactive, RGS4 act valid 0 and RGS4 act ctr 0.
For CCOC(=O)c1c(-c2ccccc2)csc1NC(=O)c1nn(CC)cc1Br the results were MrgX1 antag inactive, MrgX1 PAM inactive, Cl transport mod 0.054, RGS4 pot -7.6*, MrgX1 agonist inactive, RGS4 inh inactive, RGS4 act valid 80* and RGS4 act ctr 0.

Assay outcomes from PubChem.
